A selection: hits, their analogues and other compounds. The true share with any hit is near 2.5%.
NR2E3 ag-1 – activates human NR2E3 receptor; Q9Y5X4; CHO-S Gal4-NCOR/VP16-NR2E3 two-hybrid, luciferase; inhibition of corepressor binding, % at 3.98 µM; 360,000 tested, 0.35% active;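 active = inhibition above the mean of all tested compounds plus 3 SD, cut at about 70% in these data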;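 note: 0% = DMSO with NR2E3 transfected cells and 100% = cells lacking NR2E3 construct; higher means lower luciferase signal from less NR2E3 corepressor binding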
Target sequence (Q9Y5X4 whole entry, looked up, the tested form may be a part): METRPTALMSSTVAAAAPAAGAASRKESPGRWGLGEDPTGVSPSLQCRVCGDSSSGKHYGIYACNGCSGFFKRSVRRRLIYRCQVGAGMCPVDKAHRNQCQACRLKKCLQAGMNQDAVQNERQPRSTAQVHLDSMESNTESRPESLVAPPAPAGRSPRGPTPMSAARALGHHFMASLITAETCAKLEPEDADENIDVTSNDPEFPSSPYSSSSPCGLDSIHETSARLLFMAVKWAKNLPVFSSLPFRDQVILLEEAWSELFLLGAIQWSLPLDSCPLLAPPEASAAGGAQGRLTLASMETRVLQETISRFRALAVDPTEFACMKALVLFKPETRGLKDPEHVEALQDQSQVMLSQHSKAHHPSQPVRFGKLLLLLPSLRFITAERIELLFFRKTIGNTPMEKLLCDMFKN
ADAM17 inh – inhibitors of human ADAM17 | recombinant ADAM17, EDANS/DABCYL FRET peptide cleavage | P78536 | 370,000 tested, 0.83% active | inhibition, % at 6.95 µM;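 active = inhibition above the mean of compounds lying between control limits plus 3 SD, set per campaign, cut at about 8.5% in these data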;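 note: 0% = DMSO-only wells as the low control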
NR2E3 ag-2 – activates human photoreceptor nuclear receptor NR2E3; inhibition of corepressor binding, % at 4.78 µM; Q9Y5X4; 320,000 tested, 0.12% active; AID 2300; GST-NR2E3/biotin-RetCOR TR-FRET, 1536-well;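 active = percent inhibition above the cutoff of mean plus 3 SD of all tested compounds, set per screening campaign, cut at about 20% in these data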;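 note: 0% = DMSO wells and 100% = biotin wells as full block of FRET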
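Material: NR2E3–RetCOR corepressor complex / Incubation: Compound–protein incubation for 5 h at 4 °C / Dosing: compound at 4.8 µM, single dose / Detection: time-resolved FRET / Benchmarks: high control biotin, low control 0.6% DMSO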
GASC-1 inh – blocks human GASC-1 demethylase activity | 330,000 tested, 0.069% active | Q9H3R0 | GST-JMJD2C(1-420) H3K9me3 demethylation, DELFIA europium | inhibition, % at 2.35 µM;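 active = more than half of a compound's replicate wells show inhibition beyond 50%, single wells judged on their own value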;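 note: signal counts dimethyl H3K9 product captured on neutravidin plate; 0% = median of DMSO wells and 100% = 0.3 times that DMSO median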
ADAM10 inh – inhibitors of human ADAM10. O14672. recombinant ADAM10, EDANS/DABCYL FRET peptide cleavage, 3 h. inhibition, % at 7 µM. 370,000 tested, 0.62% active;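 active = inhibition above a per-campaign cutoff equal to the mean of compounds falling between control-based bounds plus 3 SD, cut at about 20% in these data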;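 note: 0% = DMSO wells while the 100% control is not disclosed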
proKLK7 act – activates the human kallikrein-7 zymogen; P49862; purified proKLK7, EDANS-DABCYL substrate fluorescence; 100% is mature enzyme control, 0% vehicle; activation, % at 7 µM; 370,000 tested, 0.9% active; AID 652039;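 active = activation above the mean of all tested compounds plus 3 SD, computed per campaign excluding outliers beyond control limits, cut at about 13% in these data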
Target sequence (P49862 whole entry, looked up): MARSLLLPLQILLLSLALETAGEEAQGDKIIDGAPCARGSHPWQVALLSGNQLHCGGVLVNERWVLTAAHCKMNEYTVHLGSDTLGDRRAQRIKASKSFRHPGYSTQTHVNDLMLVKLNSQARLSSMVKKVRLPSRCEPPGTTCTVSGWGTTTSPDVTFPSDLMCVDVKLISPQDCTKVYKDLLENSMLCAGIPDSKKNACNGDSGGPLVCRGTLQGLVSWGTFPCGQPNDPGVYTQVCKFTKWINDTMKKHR
KLK7 act conf – proKLK7 activation, confirmation. activation, % at 7 µM. shares compounds with proKLK7 act. 3,200 tested, 68% active. purified proKLK7, EDANS-DABCYL substrate fluorescence; scaled: vehicle 0, mature enzyme 100;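 active = activation, as change over the incubation, above the mean of all tested compounds plus 3 SD, cut at about 13% in these data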
EDANS-DABCYL int – fluorescence interference counter-screen for KLK7 activators | shares compounds with proKLK7 act | EDANS-DABCYL substrate fluorescence interference, no enzyme, 4 h; solvent 0%, active enzyme control 100% | activation, % at 7 µM | 3,200 tested, 80% active;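 active = activation above the all-compound mean plus 3 SD, ignoring values outside control-based bounds, cut at about 4.8% in these data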;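 note: value is the 4 h activation minus the activation read at time zero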
K7 EDANS ctr – optically interferes with EDANS-DABCYL fluorescence, kallikrein-7 activator counter-screen; shares compounds with proKLK7 act; EDANS-DABCYL peptide fluorescence interference, no enzyme; EC50, µM; 250 tested, 20% active; AID 720493;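 active = compounds that raise the fluorescence signal in this interference counterscreen, with EC50 at or below 10 µM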;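 note: intact quenched peptide substrate alone read at 355 nm excitation and 520 nm emission; signal is fluorescence gain from T0 to T4 after four hours at room temperature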
Numbers without * were called inactive; i = inactive; x = not tested or not shown.

SMILES	NR2E3 ag-1	ADAM17 inh	NR2E3 ag-2	GASC-1 inh	ADAM10 inh	proKLK7 act	KLK7 act conf	EDANS-DABCYL int	others
C=CCNC(=S)NNC(=O)c1cccn(Cc2ccc(Cl)cc2)c1=O	8	-62	1	-17	-405	27*	39*	47*
COc1cccc(-c2cc(C(=O)NC3CC3)c3ccccc3n2)c1	-32	2	3	-17	-4	0	x	x
CN(C(=O)C1CCOC1)c1nnc(-c2ccncc2)s1 (stereo unspecified)	7	-35	3	8	-124	46*	65*	70*
COC(=O)CNC(=O)CN1c2cccc3cccc(c23)S1(=O)=O	-4	-122	4	2	-351	23*	17*	17*
N#Cc1c(N)n(CCCN2CCOCC2)c2nc3ccccc3nc12	8	i	1	x	i	47*	68*	79*
O=C(NN=C1CCCC1)c1cc(Cl)cc(Cl)c1O	-22	-112	2	4	-274	18*	12	15*
COc1cc2c(C#N)c(N3CCN(c4ccccc4OC)CC3)nc(N)c2c(N)n1	10	-41	1	-20	-149	-12	x	x
CCC(NC(=O)Cc1c(C)c2c(cc(C)c3c(C)c(C)oc32)oc1=O)C(=O)O (stereo unspecified)	11	-109	x	1	-323	23*	16*	1	K7 EDANS ctr=>70
CCCC(=O)Oc1ccc2c(C)cc(=O)oc2c1	-39	i	3	-1	i	656*	686*	706*
CC[C@]12c3[nH]c4cc(CCC(=O)N(C)C)ccc4c3CCN1C(=O)[C@@H](CC(=O)NCCCOC)C[C@@H]2C(=O)N1CCN(C(=O)C2CC2)CC1	-25	1	x	x	-11	0	x	x
CCc1cc(Cn2nc(-c3ccccc3)cc2C(=O)NCCOC)on1	-3	-1	2	-2	2	0	x	x
Cc1ccc(OCc2n[nH]c(=S)n2C2CCCCC2)cc1	-13	5	0	-11	11	0	x	x
O=C(NC1CC1)c1cccc(-c2cncc3nccn23)c1	-8	-381	x	x	i	16*	7	11*
Cc1ccc(C2=NN(C(=O)CCCC(=O)O)C(c3ccc4c(c3)OCO4)C2)cc1 (stereo unspecified)	-25	-2	-2	-2	-4	-1	x	x
CCOC(=O)c1c2ccc(OCC(=O)NN)cc2n2ccccc12	7	-157	-3	-26	-451	49*	-27	-33
COC(=O)[C@@]1(Cc2ccccc2)[C@H]2C(=O)N(C)C(=O)[C@H]2[C@H]2CN=C(SCc3ccccc3)N21	16	-1	x	x	-5	0	x	x
COc1ccc(-c2ccc(CN3C(C(C)C)C(=O)N(Cc4cn(Cc5ccco5)nn4)CCS3(=O)=O)cc2)cc1 (stereo unspecified)	18	7	x	x	9	0	x	x
CCOC(=O)c1c(-c2ccccc2)oc2ccc(OCC(=O)O)cc12	-18	-345	6	1	i	25*	25*	25*
COc1ccc(C2CC(c3ccccc3)=NN2C(=O)c2ccc(F)cc2)cc1 (stereo unspecified)	-29	-3	-2	5	6	0	x	x
O=C(CCC(F)(F)F)N1CCCC(N2CCN(c3cccc(Cl)c3)CC2)C1 (stereo unspecified)	-19	3	0	-11	1	0	x	x
C[C@H](NC(=O)c1nc[nH]c1C(=O)NCc1ccccc1)C(=O)OCc1ccccc1	-18	6	-3	4	15	0	x	x
CCN(CC)c1ccc(/C=C/C(=O)C2C(=O)C=C(C)OC2=O)cc1 (stereo unspecified)	-85	0	4	7	-2	0	x	x
CCCc1cc(NCCCN(C)C)n2c(nc3ccccc32)c1C#N	6	i	3	-13	i	83*	12	20*
N#Cc1ccc2c(c1)nc1ccccn12	-28	i	-3	-26	i	21*	27*	23*	K7 EDANS ctr=>70
Cc1ccccc1CN1CCN(CC(=O)NC(C)c2ccccc2)CC1 (stereo unspecified)	7	1	1	7	2	0	x	x
SMILES	NR2E3 ag-1	ADAM17 inh	NR2E3 ag-2	GASC-1 inh	ADAM10 inh	proKLK7 act	KLK7 act conf	EDANS-DABCYL int	others
CC(=O)Nc1cc(-c2ccccc2N(C)C)cn2c(-c3ccccc3)cnc12	-49	-20	x	x	-75	1	x	x
COc1ccc(-c2nn(-c3ccccc3)cc2C(=O)NC2CC2)cc1	-13	5	2	-3	2	0	x	x
CSCC[C@H](NC(=O)COc1cc2c(c3oc(=O)c(C)c(C)c13)CCC(C)(C)O2)C(=O)O	-11	i	2	5	i	57*	67*	73*
O=C(Nc1ccccn1)c1cc(-c2cccc(Cl)c2)nc2ccccc12	-26	-5	1	3	0	-3	x	x
CCCCNC(=O)COn1nnc2ccc(S(=O)(=O)N3CCOCC3)cc21	-13	2	2	-11	3	0	x	x
CC1=C(C(=O)N2CCOCC2)CC(CC(=O)NC2CCCC2)C(=O)N1Cc1ccc(F)cc1 (stereo unspecified)	-35	-2	x	x	-1	0	x	x
N#CCOc1ccc2oc(-c3ccco3)cc(=O)c2c1	x	x	1	-3	x	x	x	x
COc1ccc(CN2CCN(C(=O)Cn3ncn4cccc4c3=O)CC2)c(OC)c1OC	17	-3	-1	0	-10	0	x	x
COc1cc(-c2ccc3oc(-c4ccsc4)c(C#CC4(O)CCCCC4)c3c2)cc(OC)c1OC	9	-110	1	-3	-329	13*	10	9.6*
CCCn1nnnc1SCC(=O)NCc1ccc(OC)cc1	-12	-4	3	31	2	0	x	x
NC(=O)COc1ccc2cc(-c3ccc(F)cc3)c(=O)oc2c1	-30	i	6	-1	i	33*	-14	-63
CC(C)(CC(=O)O)CC(=O)NCc1c(Cl)cccc1Oc1ccccc1	5	-3	1	-6	-1	0	x	x
COc1ccc(-n2c(O)c(/C=N/NS(=O)(=O)c3cccc([N+](=O)[O-])c3)c3ccccc3c2=O)cc1OC	-31	-14	5	16	-67	24*	77*	67*
COc1ccc(NC(=O)NNC(=O)CCc2ccc(O)c(O)c2)cc1OC	-32	-70	1	-13	-127	24*	27*	24*
COc1ccccc1C(=O)Oc1ccc2c(c1)O/C(=C\c1ccncc1)C2=O	1	0	1	3	-12	15*	36*	38*
